Screening data: PubChem BioAssay, Broad Institute
Statin myotox sup = suppressors of simvastatin-induced myotoxicity in C2C12 myotubes | AID 602340 | ATP luminescence, 48 h; scaled: DMSO 0, geranylgeraniol control 100 | 330,000 tested, 0.78% active | rescue of ATP level, % at 7.49 µM;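 active = mean ATP rescue above about 67%, or every replicate alone reaching that limit, limit read from the data, passing the limit was not always enough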;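 note: myotubes were challenged with 10 µM simvastatin during compound exposure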
SIRT5 inh = sirtuin-5 (human) deacylase inhibition; Q9NXA8; Purified SirT5, succinyl-peptide AMC, trypsin-coupled fluorescence; inhibition, % at 15 µM; 330,000 tested, 1.1% active; in the data active = inhibition above about 15%
Target sequence (Q9NXA8 whole entry, looked up): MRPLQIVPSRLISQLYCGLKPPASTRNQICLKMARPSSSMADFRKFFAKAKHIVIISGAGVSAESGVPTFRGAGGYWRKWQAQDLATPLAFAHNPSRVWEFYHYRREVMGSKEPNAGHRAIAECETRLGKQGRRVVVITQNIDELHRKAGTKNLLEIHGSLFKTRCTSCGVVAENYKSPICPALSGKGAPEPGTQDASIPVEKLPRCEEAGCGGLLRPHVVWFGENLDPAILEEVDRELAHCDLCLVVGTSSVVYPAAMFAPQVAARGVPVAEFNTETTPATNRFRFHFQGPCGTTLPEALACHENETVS
S100A4 inh HTS = inhibitors of human S100A4 binding to myosin IIA peptide. P26447. S100A4/TAMRA-MyoIIA peptide fluorescence polarization. inhibition, % at 10.7 µM. 360,000 tested, 0.14% active;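 active = mean inhibition of at least 70% across replicates, with every replicate also reaching that level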
Target sequence (P26447 whole entry, looked up): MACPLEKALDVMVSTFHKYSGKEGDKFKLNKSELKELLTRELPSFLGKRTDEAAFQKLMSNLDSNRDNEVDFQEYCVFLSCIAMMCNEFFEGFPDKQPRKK
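Test system: S100A4 monomer protein. Medium: HEPES buffer with Ca2+, pH 7.2. Reagent: fluorescent myosin IIA peptide, 5 nM. Compound dosing: single-point compound testing. Timing: 5 min between mix addition and reading. Benchmarks: DMSO neutral and TFP positive wells.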
Cneo AK release = causes C. neoformans cell lysis. adenylate kinase release luminescence, 4 h; normalised: neutral wells 0, clomiphene wells 100. lysis activity, % at 15 µM. 360,000 tested, 0.2% active. AID 651654;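 active = mean lysis activity across replicates of at least 80%, whatever share of replicates individually reach that level; inactive = mean lysis activity below 80%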
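Schedule: static 4 h at 37 °C with compound, 1 h detection; system: C. neoformans cells; benchmarks: Clomiphene as positive control; buffer or medium: fresh YPD medium; measure: luminescence rise reflecting yeast cell lysis; measured by: luminescent adenylate kinase detection reagent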
rRNA inh HTS = inhibitors of bacterial rRNA selective over humanized ribosomes; E. coli WT GFP vs humanized-ribosome RFP mutants, fluorescence, 24 h; hits give low values; DMSO median 0, no signal -100; GFP signal change (wild-type ribosome), % (test concentration not listed); 350,000 tested, 1.6% active; AID 720706;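 active = significant combined selectivity score with lowered wild-type GFP, culture density cut under 30%, mutant RFP and density less affected; inactive = any of these conditions unmet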
PGC1a acetyl inh = lowers PGC1a acetylation signal in U2OS cells; inhibition, % at 15.6 µM; 350,000 tested, 0.17% active; AID 651687; AlphaScreen anti-acetyl-lysine; with virally co-expressed GCN5 acetyltransferase;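 active = every replicate shows inhibition of at least 40%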;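 note: 0% = neutral control wells and 100% = positive control wells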
Active calls of the source: *; / = not tested or not shown. This is a sample that favours compounds with a hit; in the whole collection about 3% have one here.

SMILES	Statin myotox sup	SIRT5 inh	S100A4 inh HTS	Cneo AK release	rRNA inh HTS	PGC1a acetyl inh
Cc1ccc(NC(=O)n2ncc3c(C)cccc32)c(C)c1	8	-3	0	-1	11	/
O=S(=O)(N[C@H]1CC[C@@H](CCn2cc(-c3ccccn3)nn2)O[C@H]1CO)c1cccc(F)c1	-6	0	-10	1	-3	2
O=C(O)CSCC(=O)Nc1ccc(Br)c(C(F)(F)F)c1	7	82*	1	6	-3	-20
O=C(c1cccc(F)c1)N1CCCCN2[C@@H](CO)[C@H](c3ccc(-c4ccncc4)cc3)[C@@H]2C1	/	4	-1	112*	0	-8
C#CCOc1c(/C=C\c2nc(O)c([N+](=O)[O-])c(=O)[nH]2)cc(Br)cc1OC	-1	5	0	0	-9	-3
C[C@H]1CN([C@@H](C)CO)C(=O)c2cc(/C=C/c3ccccc3)cnc2O[C@@H]1CN(C)C(=O)C1CC1	-108	/	/	/	-2	-2
CC(=O)OC[C@]12CC[C@H]3[C@@](C)(CC[C@H]4C(C)(C)CCC[C@]34C)[C@@H]1CC(C1=CC(=O)OC1O)O2 (some centres undefined)	-303	/	-8	13	/	87*
C/C(=N\NC(=O)c1ccc(Br)cc1)c1cccc(NC(=O)c2cccnc2)c1	/	20*	-2	/	-1	2
O=C(N[C@@H]1CC[C@@H](CC(=O)N2CCOCC2)O[C@@H]1CO)c1ccccn1	15	-1	-4	-1	-1	-3
CC(C)Oc1cccc(C(=O)NC(=S)Nc2ccc(N3CCN(C)CC3)cc2)c1	4	-1	-2	-6	-18*	4
O=C(NC1CCCC1)[C@H]1[C@H](CO)[C@H]2Cn3c(ccc(-c4ccncc4)c3=O)[C@H]2N1CCc1ccccc1	-18	19*	4	5	-5	/
COc1ccc(-c2cn3cc(C)ccc3n2)cc1F	-12	-6	5	-11	-31*	-17
C[C@@H]1CN([C@@H](C)CO)C(=O)Cc2cc(NC(=O)NC3CCCCC3)ccc2O[C@H]1CN(C)S(C)(=O)=O	4	5	3	-3	0	3
CCOC(=O)N1CCN(CC(O)COCCC23CC4CC(CC(C4)C2)C3)CC1 (centres undefined)	-22	/	/	-2	/	16
O=C(O)c1cccc(NC2=C(Cl)C(=O)c3ccccc3C2=O)c1	/	112*	1	-1	-21	12
Cc1cc(OCc2ccccc2)ccc1/C(O)=C1/C(=O)C(=O)N(Cc2cccnc2)C1c1ccncc1 (centres undefined)	7	3	0	/	-29*	-2
CN(C)CC(=O)Nc1ccc2c(c1)[C@@H]1C[C@H](CC(=O)NCc3cccnc3)O[C@@H](CO)[C@@H]1O2	-13	-4	-3	18	3	8
C[C@H](CO)N1C[C@H](C)[C@H](CN(C)C(=O)Nc2cccc3ccccc23)OCCCC[C@H](C)Oc2ccc(NS(=O)(=O)c3cccs3)cc2C1=O	34	-1	9	2	0	/
O=C(C[C@@H]1C[C@@H]2c3cc(NC(=O)NC4CCCC4)ccc3O[C@@H]2[C@H](CO)O1)NCc1cc(F)ccc1F	/	/	/	/	0	/
CCCOCc1ccc(O)c2ncccc12	-3	-5	1	-4	-10	8
CC(C)CC#Cc1cnc2c(c1)C(=O)N([C@H](C)CO)C[C@H](C)[C@H](CN(C)Cc1cccc(F)c1)O2	16	7	26	2	1	2
Cc1[nH]c2ccc(C(=O)O)cc2c1C	7	/	/	-1	/	1
O=C(O)CCNC(=O)c1ccc(NC(=O)Cc2ccc(Cl)cc2)cc1	/	26*	-3	/	9	-2
N#Cc1cccc(-c2ccc3c(c2)[C@H]2[C@H](CCN2C(=O)c2ccccc2F)[C@H](CO)N3)c1	-12	/	/	-22	-26*	-12
Cn1c(NCCCO)nc2c1c(=O)n(Cc1ccccc1F)c(=O)n2C	6	39*	1	0	-3	/
SMILES	Statin myotox sup	SIRT5 inh	S100A4 inh HTS	Cneo AK release	rRNA inh HTS	PGC1a acetyl inh
O=C(C[C@@H]1C[C@@H]2c3cc(NC(=O)Nc4ccc(F)cc4)ccc3O[C@@H]2[C@@H](CO)O1)NCC1CC1	-2	/	/	87*	4	0
CCN(CC)S(=O)(=O)c1ccc(NC(=S)NC(=O)CC(C)C)cc1	/	33*	-8	/	-6	/
CO[C@@H]1CN(C)C(=O)c2ccc(NC(=O)C3CC3)cc2OC[C@H](C)N(C(=O)c2ccncc2)C[C@H]1C	-10	0	15	81*	3	9
O=C1c2ccccc2S(=O)(=O)c2cc(N3CCC(C(=O)N4CCCCC4)CC3)ccc21	/	/	-5	/	-21*	/
COC(=O)C1=C(C)N(Cc2ccc(Br)cc2)C(=S)NC1c1cccc(OC)c1 (centres undefined)	/	2	-16	/	0	/
CCNC(=S)NNC(=O)c1csc2ccccc12	-9	/	/	-1	/	59*
C[C@@H]1CN([C@@H](C)CO)S(=O)(=O)c2ccc(C#Cc3ccncc3)cc2O[C@@H]1CN(C)S(=O)(=O)c1ccc(F)cc1	-85	-14	-12	-6	-6	16
Cc1cc(O)c(/C=N/c2ccccn2)c(=O)o1	5	0	-33	0	7	/
Cc1cc(C)nc(-n2nc(C)c3c(C(F)F)cc(C)nc32)n1	115*	/	/	-1	/	6
C[C@@H]1CCCCO[C@H](CN(C)Cc2ccc3c(c2)OCO3)[C@@H](C)CN([C@H](C)CO)C(=O)c2cc(NS(=O)(=O)c3ccccc3)ccc2O1	/	4	-7	4	5	-1
O=C(Cn1cnc2ccccc2c1=O)Nc1ccc(S(=O)(=O)N2CCCC2)cc1	/	16*	3	/	-7	4
C[C@H](CO)N1C[C@H](C)[C@H](CN(C)CC2CCCCC2)Oc2c(NS(=O)(=O)c3ccc(Cl)cc3)cccc2C1=O	-13	-1	-10	1	-2	/
Cc1nn(CC(=O)N2CCN(C)CC2)c(=O)c2c1sc1ccccc12	4	-1	15	-1	6	-3
C[C@H]1CCCCO[C@H](CN(C)C(=O)CCC(F)(F)F)[C@@H](C)CN([C@@H](C)CO)C(=O)c2cc(NS(=O)(=O)c3ccc(Cl)cc3)ccc2O1	/	15*	8	0	-2	9
CCC(=O)N1CCCCN2[C@H](CO)[C@H](c3ccc(/C=C/c4ccccc4)cc3)[C@@H]2C1	/	-5	-6	1	-54	7
Cc1noc(C)c1S(=O)(=O)N(C)C[C@H]1Oc2ccc(NC(=O)Cc3ccccc3)cc2CC(=O)N([C@@H](C)CO)C[C@@H]1C	-6	/	/	0	-1	0
